Results as given in article PMC11295983 (ESMO Open, 2024).
Like-named read-outs stand apart in the source and are kept apart here. One block for each compound: values may come before it.

Assays:
[1] = test system: patients with advanced solid tumor malignancies; assay: Safety and tolerability; format: in vivo, human
How it was run: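 Patients are ≥18 years with solid tumors that progressed after ≥1 prior line. They self-administer oral pemigatinib 9, 13.5 or 20 mg q.d. on 21-day cycles, continuous or intermittent, combined with chemotherapy, trastuzumab or anti-PD-1 antibody until progression or toxicity. Interruption and dose adjustment are allowed. AE frequency, duration and severity are summarized descriptively for patients receiving ≥1 dose.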

[2] = test system: advanced solid tumors; assay: Investigator-assessed tumor response per RECIST v1.1, FIGHT-101 part 3; format: in vivo, human
[3] = target: phosphorylated FGFR2α (Homo sapiens, UniProt P21802); format: cell-based
How it was run: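 Patients take oral pemigatinib once daily on 21-day cycles, continuous or intermittent, with combination therapy (e.g. i.v. docetaxel 75 mg/m² q3w, i.v. pembrolizumab 200 mg q3w). Steady-state trough is cycle 1 day 14, 0-24 h. Values are mean (SE) inhibition.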

[4] = test system: patients with advanced malignancies; details: monotherapy, parts 1 and 2; cited from earlier work
[5] = test system: advanced malignancies; details: monotherapy, cited from earlier work
[6] = test system: pFGFR2α; details: based on in vivo experiments; no reference given; cited from earlier work
[7] = both the 9-mg and 13.5-mg doses of pemigatinib

Chain of phosphorylated FGFR2α (P21802 431-767 limits assumed): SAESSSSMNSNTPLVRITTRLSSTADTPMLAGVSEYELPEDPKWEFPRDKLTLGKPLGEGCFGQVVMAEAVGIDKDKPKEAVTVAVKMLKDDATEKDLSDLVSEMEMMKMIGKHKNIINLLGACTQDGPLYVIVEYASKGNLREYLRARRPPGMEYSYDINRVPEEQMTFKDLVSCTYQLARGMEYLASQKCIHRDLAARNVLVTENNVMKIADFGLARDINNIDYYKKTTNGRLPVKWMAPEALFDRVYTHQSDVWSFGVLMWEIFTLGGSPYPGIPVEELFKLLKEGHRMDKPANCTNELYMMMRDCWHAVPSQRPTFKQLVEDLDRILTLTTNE

Compound: pemigatinib + docetaxel [Pemi/doc]
Alopecia (TEAE) ([1]; pemigatinib 13.5 mg ID): 3 (42.9) n (%)
Anemia (TEAE) ([1]; pemigatinib 13.5 mg ID): 4 (57.1) n (%)
Constipation (TEAE) ([1]; pemigatinib 13.5 mg ID): 3 (42.9) n (%)
Dehydration (TEAE) ([1]; pemigatinib 13.5 mg ID): 5 (71.4) n (%)
Diarrhea (TEAE) ([1]; pemigatinib 13.5 mg ID): 6 (85.7) n (%)
Diarrhea TEAE, patients ([1]; pemigatinib 13.5 mg ID): 85.7%
Dose interruptions because of TEAEs, patients ([1]; pemigatinib 13.5 mg ID): 42.9%
Dysgeusia (TEAE) ([1]; pemigatinib 13.5 mg ID): 3 (42.9) n (%)
Fatigue (TEAE) ([1]; pemigatinib 13.5 mg ID): 6 (85.7) n (%)
Fatigue TEAE, patients ([1]; pemigatinib 13.5 mg ID): 85.7%
Hyperphosphatemia (TEAE) ([1]; pemigatinib 13.5 mg ID): 6 (85.7) n (%)
Hyperphosphatemia TEAE, patients ([1]; pemigatinib 13.5 mg ID): 85.7%
Nausea (TEAE) ([1]; pemigatinib 13.5 mg ID): 4 (57.1) n (%)
Neutropenia (TEAE) ([1]; pemigatinib 13.5 mg ID): 3 (42.9) n (%)
Stomatitis TEAE, patients ([1]; pemigatinib 13.5 mg ID): 28.6%
TEAEs related to the combination partner, patients ([1]; pemigatinib 13.5 mg ID): 71.4%
Taste disorder (TEAE) ([1]; pemigatinib 13.5 mg ID): 3 (42.9) n (%)
Vomiting (TEAE) ([1]; pemigatinib 13.5 mg ID): 3 (42.9) n (%)
Weight decreased (TEAE) ([1]; pemigatinib 13.5 mg ID): 3 (42.9) n (%)
ORR (95% CI) ([2]; pemigatinib 13.5 mg ID): 14.3%
DOR, individual responder ([2]; urothelial tract/bladder cancer, FGF10 amplification): 12.5 months
Inhibition of FGFR2α phosphorylation at trough of steady state [3, 7]: exceeded 50%

Compound: CCN1C(=O)N(c2c(F)c(OC)cc(OC)c2F)Cc2cnc3[nH]c(CN4CCOCC4)cc3c21 [pemigatinib]
Alopecia, patients [4]: 31.3%
Diarrhea, patients [4]: 32.0%
Dose reductions, patients [4]: 4.6%
Dry mouth, patients [4]: 38.3%
Fatigue, patients [4]: 39.1%
Hyperphosphatemia, patients [4]: 75.0%
Patients who discontinued pemigatinib because of TEAEs [4]: 10.2%
Pemigatinib interruption used to manage TEAEs, patients [4]: 51.6%
Stomatitis, patients [4]: 34.4%
Patients with partial responses (PRs) ([5]; 128 patients in parts 1 or 2): 9.4%
ORR among patients with FGFR mutations ([5]; parts 1 or 2): 23.1%
ORR among patients with FGFR rearrangements ([5]; parts 1 or 2): 25.0%
IC50 [6]: 22.6 nM

Compound: pemigatinib + retifanlimab [Pemi/reti]
Alopecia (TEAE) ([1]; Total (all pemigatinib doses)): 6 (33.3) n (%)
Dehydration (TEAE) ([1]; Total (all pemigatinib doses)): 8 (44.4) n (%)
Diarrhea (TEAE) ([1]; Total (all pemigatinib doses)): 7 (38.9) n (%)
Dry mouth (TEAE) ([1]; Total (all pemigatinib doses)): 9 (50.0) n (%)
Fatigue (TEAE) ([1]; Total (all pemigatinib doses)): 11 (61.1) n (%)
Hyperphosphatemia (TEAE) ([1]; Total (all pemigatinib doses)): 11 (61.1) n (%)
Hyperphosphatemia TEAE, patients ([1]; Total (all pemigatinib doses)): 61.1%
Hypomagnesemia (TEAE) ([1]; Total (all pemigatinib doses)): 6 (33.3) n (%)
Pemigatinib-related TEAEs, patients ([1]; Total (all pemigatinib doses)): 94.4%
Stomatitis (TEAE) ([1]; Total (all pemigatinib doses)): 12 (66.7) n (%)
Stomatitis TEAE, patients ([1]; Total (all pemigatinib doses)): 66.7%
TEAEs related to the combination partner, patients ([1]; Total (all pemigatinib doses)): 88.9%
Stomatitis TEAE, patients ([1]; pemigatinib 13.5 mg CD): 77.8%
ORR (95% CI) ([2]; Total (all pemigatinib doses)): 11.1%
DOR, individual responder ([2]; pemigatinib 13.5 mg CD, ovarian cancer, no detectable FGF/FGFR alterations): 4.2 months
DOR, individual responder ([2]; pemigatinib 13.5 mg CD, urothelial cancer, FGF3/4/19 amplification): 8.3 months

More lines, main results first:

Inhibition of FGFR2α phosphorylation at trough of steady state [3, 7]: exceeded 50%
Compound: pemigatinib + trastuzumab [Pemi/tras]
Alopecia (TEAE) ([1]; pemigatinib 13.5 mg ID): 5 (83.3) n (%)
Alopecia TEAE, patients ([1]; pemigatinib 13.5 mg ID): 83.3%
Anemia (TEAE) ([1]; pemigatinib 13.5 mg ID): 2 (33.3) n (%)
Constipation (TEAE) ([1]; pemigatinib 13.5 mg ID): 2 (33.3) n (%)
Cough (TEAE) ([1]; pemigatinib 13.5 mg ID): 4 (66.7) n (%)
Decreased appetite (TEAE) ([1]; pemigatinib 13.5 mg ID): 3 (50.0) n (%)
Diarrhea (TEAE) ([1]; pemigatinib 13.5 mg ID): 3 (50.0) n (%)
Dry eye (TEAE) ([1]; pemigatinib 13.5 mg ID): 2 (33.3) n (%)
Dry mouth (TEAE) ([1]; pemigatinib 13.5 mg ID): 4 (66.7) n (%)
Dyspepsia (TEAE) ([1]; pemigatinib 13.5 mg ID): 2 (33.3) n (%)
Dyspnea (TEAE) ([1]; pemigatinib 13.5 mg ID): 2 (33.3) n (%)
Epistaxis (TEAE) ([1]; pemigatinib 13.5 mg ID): 2 (33.3) n (%)
Fatigue (TEAE) ([1]; pemigatinib 13.5 mg ID): 2 (33.3) n (%)
Fatigue TEAE, patients ([1]; pemigatinib 13.5 mg ID): 33.3%
Headache (TEAE) ([1]; pemigatinib 13.5 mg ID): 2 (33.3) n (%)
Hyperphosphatemia (TEAE) ([1]; pemigatinib 13.5 mg ID): 5 (83.3) n (%)
Hyperphosphatemia TEAE, patients ([1]; pemigatinib 13.5 mg ID): 83.3%
Nausea (TEAE) ([1]; pemigatinib 13.5 mg ID): 2 (33.3) n (%)
Pemigatinib-related TEAEs, patients ([1]; pemigatinib 13.5 mg ID): 83.3%
Pyrexia (TEAE) ([1]; pemigatinib 13.5 mg ID): 2 (33.3) n (%)
Sinusitis (TEAE) ([1]; pemigatinib 13.5 mg ID): 3 (50.0) n (%)
Stomatitis (TEAE) ([1]; pemigatinib 13.5 mg ID): 2 (33.3) n (%)
TEAEs related to the combination partner, patients ([1]; pemigatinib 13.5 mg ID): 50.0%
Taste disorder (TEAE) ([1]; pemigatinib 13.5 mg ID): 2 (33.3) n (%)
Upper respiratory tract infection (TEAE) ([1]; pemigatinib 13.5 mg ID): 2 (33.3) n (%)
ORR (95% CI) ([2]; pemigatinib 13.5 mg ID): 0%

Inhibition of FGFR2α phosphorylation at trough of steady state ([3]; pemigatinib 13.5 mg ID): 31%
Compound: pemigatinib + gemcitabine + cisplatin [Pemi/gem/cis]
Alanine aminotransferase increased (TEAE) ([1]; Total (all pemigatinib doses)): 4 (50.0) n (%)
Alopecia TEAE, patients ([1]; Total (all pemigatinib doses)): 12.5%
Anemia (TEAE) ([1]; Total (all pemigatinib doses)): 8 (100.0) n (%)
Aspartate aminotransferase increased (TEAE) ([1]; Total (all pemigatinib doses)): 4 (50.0) n (%)
Blood creatinine increased (TEAE) ([1]; Total (all pemigatinib doses)): 5 (62.5) n (%)
Constipation (TEAE) ([1]; Total (all pemigatinib doses)): 5 (62.5) n (%)
Dehydration (TEAE) ([1]; Total (all pemigatinib doses)): 3 (37.5) n (%)
Diarrhea (TEAE) ([1]; Total (all pemigatinib doses)): 4 (50.0) n (%)
Dizziness (TEAE) ([1]; Total (all pemigatinib doses)): 3 (37.5) n (%)
Dose interruptions because of TEAEs, patients ([1]; Total (all pemigatinib doses)): 87.5%
Dose reductions because of TEAEs, patients ([1]; Total (all pemigatinib doses)): 12.5%
Dry mouth (TEAE) ([1]; Total (all pemigatinib doses)): 3 (37.5) n (%)
Fatigue (TEAE) ([1]; Total (all pemigatinib doses)): 5 (62.5) n (%)
Hyperphosphatemia (TEAE) ([1]; Total (all pemigatinib doses)): 4 (50.0) n (%)
Hyperphosphatemia TEAE, patients ([1]; Total (all pemigatinib doses)): 50.0%
Hypokalemia (TEAE) ([1]; Total (all pemigatinib doses)): 3 (37.5) n (%)
Hyponatremia (TEAE) ([1]; Total (all pemigatinib doses)): 4 (50.0) n (%)
Nausea (TEAE) ([1]; Total (all pemigatinib doses)): 5 (62.5) n (%)
Neutropenia (TEAE) ([1]; Total (all pemigatinib doses)): 4 (50.0) n (%)
Pemigatinib-related TEAEs, patients ([1]; Total (all pemigatinib doses)): 87.5%
Stomatitis (TEAE) ([1]; Total (all pemigatinib doses)): 3 (37.5) n (%)
TEAEs related to the combination partner, patients ([1]; Total (all pemigatinib doses)): 100.0%
Thrombocytopenia (TEAE) ([1]; Total (all pemigatinib doses)): 5 (62.5) n (%)
Vomiting (TEAE) ([1]; Total (all pemigatinib doses)): 3 (37.5) n (%)
White blood cell count decreased (TEAE) ([1]; Total (all pemigatinib doses)): 4 (50.0) n (%)
Anemia TEAE, patients ([1]; pemigatinib 13.5 mg ID): 100.0%
ORR (95% CI) ([2]; Total (all pemigatinib doses)): 37.5%
DOR, individual responder ([2]; pemigatinib 13.5 mg ID, anal cancer, no detectable FGF/FGFR alterations): 5.8 months
DOR, individual responder ([2]; pemigatinib 13.5 mg ID, ovarian cancer, no detectable FGF/FGFR alterations): 6.6 months

Inhibition of FGFR2α phosphorylation at trough of steady state [3, 7]: exceeded 50%
Compound: pemigatinib + pembrolizumab [Pemi/pembro]
Alanine aminotransferase increased (TEAE) ([1]; Total (all pemigatinib doses)): 8 (30.8) n (%)
Alopecia (TEAE) ([1]; Total (all pemigatinib doses)): 11 (42.3) n (%)
Anemia (TEAE) ([1]; Total (all pemigatinib doses)): 12 (46.2) n (%)
Aspartate aminotransferase increased (TEAE) ([1]; Total (all pemigatinib doses)): 8 (30.8) n (%)
Decreased appetite (TEAE) ([1]; Total (all pemigatinib doses)): 11 (42.3) n (%)
Diarrhea (TEAE) ([1]; Total (all pemigatinib doses)): 12 (46.2) n (%)
Dose interruptions because of TEAEs, patients ([1]; Total (all pemigatinib doses)): 57.7%
Dose reductions because of TEAEs, patients ([1]; Total (all pemigatinib doses)): 7.7%
Dry eye (TEAE) ([1]; Total (all pemigatinib doses)): 8 (30.8) n (%)
Dry mouth (TEAE) ([1]; Total (all pemigatinib doses)): 9 (34.6) n (%)
Fatigue TEAE, patients ([1]; Total (all pemigatinib doses)): 26.9%
Hyperphosphatemia (TEAE) ([1]; Total (all pemigatinib doses)): 19 (73.1) n (%)
Pemigatinib-related TEAEs, patients ([1]; Total (all pemigatinib doses)): 88.5%
Stomatitis (TEAE) ([1]; Total (all pemigatinib doses)): 9 (34.6) n (%)
TEAEs related to the combination partner, patients ([1]; Total (all pemigatinib doses)): 69.2%
Alopecia TEAE, patients ([1]; pemigatinib 13.5 mg CD): 55.6%
Dry mouth TEAE, patients ([1]; pemigatinib 13.5 mg CD): 55.6%
Hyperphosphatemia TEAE, patients ([1]; pemigatinib 13.5 mg CD): 55.6%
Hyperphosphatemia TEAE, patients ([1]; pemigatinib 13.5 mg ID): 78.6%
ORR (95% CI) ([2]; Total (all pemigatinib doses)): 26.9%
DOR, individual responder ([2]; pemigatinib 13.5 mg ID, urothelial tract/bladder cancer, FGFR3 p.S249C mutation): 50.3 months
